Source: ChEMBL document CHEMBL1153363, “Structure-activity relationships for a series of quinoline-based compounds active against replicating and nonreplicating Mycobacterium tuberculosis” (J Med Chem, 2009)
Values after ≈ are worked out from the molar mass of the structure shown.

Assays:
[1] = tested on: Mycobacterium tuberculosis; assay: Antitubercular activity against replicating form of Mycobacterium tuberculosis H37Rv ATCC 27294 after 7 days by microplate alamar blue assay; format: functional; settings: 168 h
Method in brief: (§1)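 12.8 mM DMSO stocks; two-fold dilutions in Middlebrook 7H12 broth, final 128 to 0.5 µM. Inoculum 2 × 10⁵ cfu/mL, 37 °C. On day 7, Tween 80 plus Alamar Blue added; fluorescence read (ex 530/em 590 nm) after 16-24 h more. MIC = lowest concentration giving ≥90% fluorescence drop versus bacteria-only controls; mean of two runs. RMP and INH positive controls.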

[2] = tested on: Mycobacterium tuberculosis; assay: Antitubercular activity against non replicating persistent form of Mycobacterium tuberculosis H37Rv ATCC 27294 after 10 days by LORA; format: functional; settings: 240 h
Method in brief: (§2)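 Recombinant H37Rv (pFCA-luxAB, V. harveyi luciferase, acetamidase promoter), low-oxygen adapted in fermentor, washed in PBS, stored at -80 °C. About 10⁵ cfu/mL of thawed cells exposed to two-fold serial dilutions in 7H12, 10 days anaerobic at 37 °C. Luminescence read after 28 h aerobic recovery (5% CO₂). MIC = lowest concentration preventing recovery (90% reduction versus untreated), read graphically.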

[3] = tested on: Vero; assay: Cytotoxicity against african green monkey Vero cells after 72 hrs by Cell titer assay; format: cell-based, Chlorocebus sabaeus
Method in brief: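 Vero CCL-81 cells, log phase. Samples from 12.8 mM DMSO stocks in geometric 3-fold dilutions in MEM with 10% FBS, 25 mM HEPES, 0.2% NaHCO₃ and 2 mM glutamine; DMSO ≤1% v/v final. Run in duplicate, 72 h at 37 °C, 5% CO₂. Viability by CellTiter 96 aqueous assay, absorbance 490 nm; IC50 from curve fitting.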

[4] = tested on: Mycobacterium tuberculosis; assay: Antitubercular activity against Mycobacterium tuberculosis; format: functional; method in brief: as §1
[5] = tested on: Mycobacterium tuberculosis; assay: Ratio of MIC for non replicating persistent form of Mycobacterium tuberculosis H37Rv ATCC 27294 by LORA to MIC for replicating form of Mycobacterium tuberculosis H37Rv ATCC 27294 by microplate alamar blue assay; format: functional
[6] = tested on: Mycobacterium tuberculosis; assay: Antitubercular activity against replicating form of Mycobacterium tuberculosis; format: functional; method in brief: as §1
[7] = tested on: Mycobacterium tuberculosis; assay: Antitubercular activity against non replicating persistent form of Mycobacterium tuberculosis; format: functional; method in brief: as §2
[8] = Chlorocebus sabaeus, Vero, 72 h

SMILES	MIC [1]	MIC [2]	IC50 [3, 8]	further results
CCOC(=O)c1cc(COc2ccnc3c(C(F)(F)F)cccc23)on1	10.6 µM (≈ 3.88 µg/mL)	56.6 µM (≈ 20.7 µg/mL)	> 128 µM	
CCOC(=O)c1coc(COc2cc(C(F)(F)F)nc3c(C(F)(F)F)cccc23)n1	> 128 µM			
CCOC(=O)c1cc(COc2cc(C(F)(F)F)nc3c(F)cc(F)cc23)on1	14.6 µM (≈ 5.87 µg/mL)			
CCOC(=O)c1cc(COc2cc(C(F)(F)F)nc3cc(C(F)(F)F)cc(C(F)(F)F)c23)on1	0.77 µM (≈ 0.387 µg/mL)	10 µM (≈ 5.02 µg/mL)	> 128 µM	
CCOC(=O)c1cc(COc2cc(C(F)(F)F)nc3c(OC(F)(F)F)cccc23)on1	2.6 µM (≈ 1.17 µg/mL)	7 µM (≈ 3.15 µg/mL)	> 128 µM	
CCOC(=O)c1cc(CCOc2cc(C(F)(F)F)nc3c(C(F)(F)F)cccc23)on1	3.4 µM (≈ 1.52 µg/mL)	9.9 µM (≈ 4.44 µg/mL)	> 128 µM	
CCOC(=O)c1cc(COc2cc(C(F)(F)F)nc3cccc(C(F)(F)F)c23)on1	3.8 µM (≈ 1.65 µg/mL)		> 128 µM	
CCOC(=O)c1cc(COc2cc(C(F)(F)F)nc3c(F)ccc(F)c23)on1	41.2 µM (≈ 16.6 µg/mL)	52.8 µM (≈ 21.2 µg/mL)		
CCOC(=O)c1ccc(COc2cc(C(F)(F)F)nc3c(C(F)(F)F)cccc23)cc1	> 128 µM		> 128 µM	
CCOC(=O)c1cccc(COc2cc(C(F)(F)F)nc3c(C(F)(F)F)cccc23)n1	> 128 µM			
CCOC(=O)c1cc(COc2ccnc3ccccc23)on1	25.1 µM (≈ 7.49 µg/mL)	13.2 µM (≈ 3.94 µg/mL)	> 128 µM	
CN[C@@H]1[C@H](O[C@H]2[C@H](O[C@H]3[C@H](O)[C@@H](O)[C@H](N=C(N)N)[C@@H](O)[C@@H]3N=C(N)N)O[C@@H](C)[C@]2(O)C=O)O[C@@H](CO)[C@H](O)[C@H]1O [STREPTOMYCIN]	0.3 µM (≈ 0.174 µg/mL)			
CO[C@H]1/C=C/O[C@@]2(C)Oc3c(C)c(O)c4c(O)c(c(/C=N/N5CCN(C)CC5)c(O)c4c3C2=O)NC(=O)/C(C)=C\C=C\[C@H](C)[C@H](O)[C@@H](C)[C@@H](O)[C@@H](C)[C@H](OC(C)=O)[C@@H]1C [RIFAMPIN]	0.1 µM (≈ 0.0823 µg/mL)	1.9 µM (≈ 1.56 µg/mL)	127 µM	IC50 ([3]; vero): 127 µM
CCOC(=O)c1cc(COc2cc(C(F)(F)F)nc3cc(C(F)(F)F)ccc23)on1	1.3 µM (≈ 0.565 µg/mL)		> 128 µM	
CCOC(=O)c1cc(COc2cc(C(F)(F)F)nc3cc(Cl)cc(Cl)c23)on1	1.9 µM (≈ 0.827 µg/mL)	3.7 µM (≈ 1.61 µg/mL)	> 128 µM	
CCOC(=O)c1cc(-c2cccc(Oc3cc(C(F)(F)F)nc4ccccc34)c2)on1	0.95 µM (≈ 0.407 µg/mL)	3.7 µM (≈ 1.58 µg/mL)	> 128 µM	
FC(F)(F)c1cc(OCc2nnn[nH]2)c2cccc(C(F)(F)F)c2n1	> 128 µM			
CCOC(=O)c1cc(COc2cc(C(F)(F)F)nc3c(F)cccc23)on1	11.3 µM (≈ 4.34 µg/mL)	39 µM (≈ 15 µg/mL)	> 128 µM	

SMILES	MIC [1]	MIC [2]	IC50 [3, 8]	further results
CCOC(=O)c1cc(COc2cc(C(F)(F)F)nc3c(Cl)cccc23)on1	62.9 µM (≈ 25.2 µg/mL)	49.3 µM (≈ 19.8 µg/mL)		
CCOC(=O)c1nc(COc2cc(C(F)(F)F)nc3c(C(F)(F)F)cccc23)cs1	16.5 µM (≈ 7.43 µg/mL)		> 128 µM	
CCC(=O)c1cc(COc2cc(C(F)(F)F)nc3c(C(F)(F)F)cccc23)on1	27.4 µM (≈ 11.5 µg/mL)		64.9 µM	
OC(c1cc(C(F)(F)F)nc2c(C(F)(F)F)cccc12)C1CCCCN1 (configuration not stated) [MEFLOQUINE]				MIC [4]: 13 µM (≈ 4.92 µg/mL)
CCOC(=O)c1cc(COc2cc(C(=O)OCC)nc3ccccc23)on1	7.9 µM (≈ 2.93 µg/mL)	15.7 µM (≈ 5.81 µg/mL)	> 128 µM	
CCOC(=O)c1cc(COc2cc(C(F)(F)F)nc3ccc(C(F)(F)F)cc23)on1	3.7 µM (≈ 1.61 µg/mL)	7.6 µM (≈ 3.3 µg/mL)	> 128 µM	Ratio [5]: 2
CCOC(=O)c1cc(Cn2ccc(=O)c3ccc(C(F)(F)F)cc32)on1	> 128 µM			
CCOC(=O)c1cc(COc2cc(C(F)(F)F)nc3c(C)cccc23)on1	1.8 µM (≈ 0.685 µg/mL)	10.4 µM (≈ 3.96 µg/mL)	> 128 µM	
CCOC(=O)C1=NOC(COc2cc(C(F)(F)F)nc3c(C(F)(F)F)cccc23)C1 (configuration not stated)	22.2 µM (≈ 9.69 µg/mL)		> 128 µM	
CCOC(=O)c1cc(COc2cc(C(F)(F)F)nc3c(C(F)(F)F)cccc23)on1	0.9 µM (≈ 0.391 µg/mL)	12.2 µM (≈ 5.3 µg/mL)	> 128 µM	MIC [6]: 0.9 µM (≈ 0.391 µg/mL); MIC [7]: 12.2 µM (≈ 5.3 µg/mL)
CCOC(=O)c1cc(COc2ccnc3cc(C(F)(F)F)ccc23)on1	3.3 µM (≈ 1.21 µg/mL)	81.9 µM (≈ 30 µg/mL)		Ratio [5]: 25
O=[N+]([O-])c1ccc(COc2cc(C(F)(F)F)nc3c(C(F)(F)F)cccc23)o1	6.3 µM (≈ 2.56 µg/mL)		15.4 µM	
CCOC(=O)c1cc(COc2ccnc3cc(Cl)ccc23)on1	3.8 µM (≈ 1.26 µg/mL)	99.7 µM (≈ 33.2 µg/mL)	> 128 µM	Ratio [5]: 25
CCOC(=O)c1ccc(COc2cc(C(F)(F)F)nc3c(C(F)(F)F)cccc23)o1	> 128 µM		118 µM	
CCOC(=O)c1cc(COc2cc(C(F)(F)F)nc3ccccc23)on1	3.2 µM (≈ 1.17 µg/mL)	25.1 µM (≈ 9.19 µg/mL)	> 128 µM	
CCOC(=O)c1cc(COc2cc(C(F)(F)F)nc3c(C(F)(F)F)cccc23)no1	3.6 µM (≈ 1.56 µg/mL)		> 128 µM	
NNC(=O)c1ccncc1 [ISONIAZID]	0.5 µM (≈ 0.0686 µg/mL)	> 128 µM	> 128 µM	
CCOC(=O)c1cc(COc2cc(C(F)(F)F)nc3c(C(F)(F)F)cc(OC)cc23)on1	66.1 µM (≈ 30.7 µg/mL)		> 128 µM	
